Compound activity from PubChem BioAssay.
WT yeast gro inh: growth inhibition of WT yeast, mitochondrial fusion screen; mitochondrial fusion phenotypic screen, WT strain; inhibition, % at 10 µM; actives 2.1% (n = 190,000); AID 1362; in the data active = inhibition above about 58%; tested in S. cerevisiae
Yeast lifespan up: yeast lifespan extension; inhibition of the nicotinamide effect, % at 10 µM; S. cerevisiae growth with nicotinamide, OD615; deaD strain in restrictive glucose medium; AID 775; actives 0.68% (n = 130,000);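 active = inhibition above a set limit, placed 3 SD over the median of all compounds, cut at about 26% in these data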;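 also: 0% = nicotinamide-treated wells and 100% = cells grown without nicotinamide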
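assay system = DeaD-strain S. cerevisiae | measured by = absorbance at 615 nm | probe or stimulus = nicotinamide 1.5 mM | buffer or medium = CSMM-D glucose medium, restrictive | times = 48 h at 30 °C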
RAM inhibit: blocks the yeast RAM network | S. cerevisiae dse1pr::URA3 reporter, 5-FOA growth OD615, 2 d; analog-sensitive cbk1-as2 kinase mutant strain | inhibition, % at 50 µM | actives 1.8% (n = 190,000);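 active = inhibition above a set limit, 3 SD over mean compound inhibition, cut at about 8.4% in these data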;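 also: 0% = DMSO-only wells with no growth and 100% = 10 µM 1-NA-PP1 full growth; inhibition rescues growth on 5-FOA so higher OD means more RAM inhibition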
Yeast growth inh: yeast BB579 growth reduction in restrictive medium | AID 804 | S. cerevisiae BB579 growth, OD615, 48 h | actives 0.51% (n = 140,000) | inhibition, % at 10 µM;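 active = inhibition above a set limit, 3 SD over the mean compound inhibition, cut at about 44% in these data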
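test system = yeast BB579 (DeaD) | buffer or medium = restrictive CSMM-D medium | doses = single compound dose of 10 µM, 0.25% DMSO final | times = 4 h preincubation and 48 h exposure at 30 °C | technique = culture absorbance at 615 nm | benchmarks = amphotericin B 10 µg/mL, positive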
Cl transport mod: KCC2 (human) Cl- transport modulation. KCC2 cells, thallium flux FluoZin-2 fluorescence. B-score of Tl+ flux slope (higher = more flux/activation; lower = inhibition) at 10 µM. actives 2.2% (n = 190,000). AID 1456;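 active = thallium flux slope and its plate-corrected score both differing from the plate sample mean at a set confidence after two filtering rounds, in either direction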;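 also: slope of fluorescence scaled to starting intensity during 10 to 20 s after thallium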
Target sequence (Q9H2X9 whole entry, looked up): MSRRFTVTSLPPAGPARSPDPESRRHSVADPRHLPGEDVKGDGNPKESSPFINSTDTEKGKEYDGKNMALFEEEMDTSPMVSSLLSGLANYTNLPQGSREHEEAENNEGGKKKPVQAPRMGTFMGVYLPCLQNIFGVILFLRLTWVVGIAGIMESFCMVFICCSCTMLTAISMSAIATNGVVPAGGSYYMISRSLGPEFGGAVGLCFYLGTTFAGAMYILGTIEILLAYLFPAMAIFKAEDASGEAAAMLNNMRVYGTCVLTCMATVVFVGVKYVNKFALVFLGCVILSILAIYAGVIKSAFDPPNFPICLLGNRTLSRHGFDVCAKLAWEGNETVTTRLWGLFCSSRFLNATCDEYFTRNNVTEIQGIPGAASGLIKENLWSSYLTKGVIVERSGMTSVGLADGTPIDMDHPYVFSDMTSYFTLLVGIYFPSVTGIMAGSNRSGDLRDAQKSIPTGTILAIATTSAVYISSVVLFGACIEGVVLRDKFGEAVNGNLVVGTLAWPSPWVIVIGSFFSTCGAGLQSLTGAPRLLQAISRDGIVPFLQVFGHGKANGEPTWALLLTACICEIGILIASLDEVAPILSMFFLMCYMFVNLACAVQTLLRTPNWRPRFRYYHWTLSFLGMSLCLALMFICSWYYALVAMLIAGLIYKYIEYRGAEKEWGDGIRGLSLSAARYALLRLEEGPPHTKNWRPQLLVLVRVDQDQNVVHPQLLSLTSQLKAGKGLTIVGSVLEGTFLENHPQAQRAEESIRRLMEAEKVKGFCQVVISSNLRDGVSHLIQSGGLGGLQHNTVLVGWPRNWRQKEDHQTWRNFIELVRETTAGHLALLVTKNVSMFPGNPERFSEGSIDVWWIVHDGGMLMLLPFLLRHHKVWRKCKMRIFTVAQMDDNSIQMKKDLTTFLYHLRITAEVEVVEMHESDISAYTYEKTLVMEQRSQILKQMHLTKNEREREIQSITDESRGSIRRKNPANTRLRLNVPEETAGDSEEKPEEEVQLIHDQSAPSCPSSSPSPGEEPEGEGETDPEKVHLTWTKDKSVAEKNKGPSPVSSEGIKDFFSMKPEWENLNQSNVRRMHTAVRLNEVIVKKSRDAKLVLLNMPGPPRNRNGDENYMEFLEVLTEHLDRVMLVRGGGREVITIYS
KCC2 sec1: KCC2 (human) modulation, secondary assay; normalised thallium flux (F/F0 slope) at 10 µM; shares compounds with Cl transport mod; actives 15% (n = 3,700); HEK293-KCC2, thallium flux, FluoZin2 fluorescence; hits give high values; AID 1713;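 active = thallium flux slope above the same plate's solvent-only control mean plus 3 SD; inconclusive = the two replicate wells disagree; inactive = no significant difference from solvent-only control wells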
KCC2 bumet counter: thallium flux despite bumetanide block in KCC2 cells, secondary assay 3 | normalized thallium flux at 10 µM | HEK293-KCC2 + bumetanide/ouabain, thallium flux FluoZin2; hits give high values | AID 1714 | shares compounds with Cl transport mod | actives 49% (n = 3,700);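 active = thallium entry rate above the same plate's blocked-transporter control wells by more than 3 SD; inconclusive = the two repeat wells disagree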;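 also: raw slope of fluorescence over initial fluorescence between 10 and 20 s after thallium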
KCC2 secondary2: KCC2 (human) modulation, second secondary assay | AID 1715 | normalized thallium flux at 10 µM | shares compounds with Cl transport mod | HEK293-KCC2, thallium flux FluoZin2 fluorescence; actives lie on both sides; F/F0 rise rate, 10–20 s post-thallium | actives 23% (n = 3,700);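 active = thallium flux slope more than 3 SD above or below the plate's solvent-only control mean, mostly below; inconclusive = the two repeat wells disagreed; inactive = no significant shift from solvent-only controls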;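 also: raw slope with 0.1% DMSO as baseline and bumetanide as block control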
HEK counter1: counter-screen for KCC2 modulators: effect in parental HEK293 cells; shares compounds with Cl transport mod; thallium flux FluoZin2, ouabain; baseline-ratio fluorescence slope, 10–20 s after thallium; thallium flux rate (normalised fluorescence) at 10 µM; actives 46% (n = 3,700); AID 1716;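 active = thallium flux rate significantly above the same plate's solvent-only control wells, beyond their mean plus 3 SD; inconclusive = the two replicate wells gave conflicting results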
KCC2 ouabain: confirmation of human KCC2 modulators with ouabain | shares compounds with Cl transport mod | HEK293-KCC2, thallium flux FluoZin2 fluorescence; bidirectional: low = inhibitor, high = activator | raw Tl+ flux slope (below DMSO = inhibition, above = activation) at 10 µM | actives 48% (n = 3,700);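 active = thallium flux slope beyond 3 SD from same-plate DMSO control mean in most replicates, usually higher, sometimes lower; inconclusive = repeat tests gave conflicting results; inactive = no significant difference from controls in most replicates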;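 also: slope of initial-normalized fluorescence between seconds 10 and 20 after thallium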
HEK counter2: parental HEK flux effect, counter-screen 2. shares compounds with Cl transport mod. HEK293 parental, thallium flux FluoZin-2 fluorescence slope. thallium flux slope at 10 µM. actives 33% (n = 3,700). AID 1718;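 active = thallium flux slope above the same plate's solvent-control mean plus 3 SD in both duplicate wells; inconclusive = duplicate wells that disagreed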;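 also: run without ouabain in cells lacking the KCC2 cotransporter; slope of fluorescence scaled to its starting value between 10 and 20 s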
An asterisk follows results filed as active; ? = inconclusive; . = no result given. A selection: hits, their analogues and other compounds. The true share with any hit is near 5.5%.

SMILES | WT yeast gro inh | Yeast lifespan up | RAM inhibit | Yeast growth inh | Cl transport mod | KCC2 sec1 | KCC2 bumet counter | KCC2 secondary2 | HEK counter1 | KCC2 ouabain | HEK counter2
OCCNC(=S)NCCc1ccccc1 | -12.1 | 3.0 | -0.4 | -20.5 | -1.04 | . | . | . | . | . | .
COc1ccc(-c2cc(C(F)(F)F)n3nc(C(=O)NCc4ccco4)cc3n2)cc1OC | 10.4 | -4.4 | 3.4 | -53.1 | 0.00333 | . | . | . | . | . | .
O=[N+]([O-])c1cccc(/C=N/n2c(COc3ccccc3)n[nH]c2=S)c1 | 4.5 | 1.9 | 7.5 | -9.8 | 59.1* | 0.0113 | 0.15* | 0.0311 | 0.0193* | 0.0589* | 0.0122*
CSc1ccc(CN2CCN(CCC(C)C)C(CCO)C2)cc1 (stereo not drawn) | 5.9 | . | 1.7 | . | -0.00469 | . | . | . | . | . | .
O=C(CSc1nc2cc(Cl)ccc2s1)c1cc2ccccc2o1 | 40.5 | -3.4 | 9.4* | -6.3 | 4.47* | 0.0251* | 0.0551* | 0.0388 | 0.0307* | 0.0476* | 0.0173*
O=C(CSc1nnc(-c2cnccn2)n1Cc1ccco1)c1ccc2ccccc2c1 | -5.3 | 12.2 | 2.6 | -57.3 | . | 0.0149 | 0.00462 | ? | ? | 0.0129* | 0.0092
Clc1cccc2sc(N3CCCCC3)nc12 | -13.8 | -16.5 | 1.7 | -11.7 | 0.109 | . | . | . | . | . | .
CC(C)CCN1CCN(Cc2ccc(C#CCCO)cc2)CC1CCO (stereo not drawn) | -0.5 | . | 0.8 | . | 5.31* | 0.0175 | 0.00426 | 0.0316 | 0.00814 | 0.0177 | 0.0105
S=c1[nH]nc(COc2ccccc2)n1/N=C/c1cccnc1 | -1.4 | -0.7 | 1.1 | -20.5 | 0.244 | . | . | . | . | . | .
COc1ccccc1C1CCN(C(=O)c2cccs2)CC1 | . | . | . | . | -0.148 | . | . | . | . | . | .
COc1ccc(NC2=NC(=S)N(c3cccc(C)c3)C23CCCCC3)cc1 | 8.7 | -5.0 | 2.6 | -6.5 | 7.3* | 0.0107 | 0.016* | 0.0344 | 0.0111* | ? | 0.0106
Cc1onc(-c2ccccc2Cl)c1C(=O)NCCN1Cc2ccccc2C1=O | -8.2 | -15.9 | 1.2 | -12.7 | . | 0.0153 | 0.00388 | 0.0311 | 0.00758 | 0.0168 | 0.0106
CSc1sc(-c2n[nH]c(=S)n2C)c2c1C=CCC2 | . | . | . | . | 4.34* | 0.00852 | 0.0149* | 0.0304 | 0.00926* | ? | ?
Cc1c(Cl)cccc1NC(=S)NNc1ncc(C(F)(F)F)cc1Cl | 26.9 | -4.3 | 1.4 | -24.4 | 5.5* | 0.0061 | 0.0488* | ? | 0.0178* | 0.0384* | 0.0206*
Cn1c(SCC(=O)NNC(=O)Nc2ccccc2)nnc1-c1ccccc1 | . | . | . | . | -0.746 | . | . | . | . | . | .
COC(=O)[C@@H](NC(=O)O[C@@H]1C(=O)c2cc(Br)ccc2O[C@H]1c1cccc(OC)c1)C(C)C | 28.5 | 6.2 | 3.8 | -7.0 | 9.3* | 0.00635 | 0.0127* | 0.0299 | 0.0148* | ? | ?
Cc1ccc(N/C(SCc2ccccc2C)=C(/C#N)C(=O)NCc2ccco2)cc1C | 17.4 | -0.6 | 3.0 | -20.0 | 0.884 | . | . | . | . | . | .
CC(=O)Nc1ccccc1-c1nc2ccccc2nc1OCC(=O)c1ccc(Cl)cc1 | -2.0 | -1.7 | 5.4 | -34.4 | -0.114 | . | . | . | . | . | .
CC(=O)Nc1ccc(OCC(O)CNC2CCCC2)cc1 (stereo not drawn) | 0.9 | -5.7 | 0.4 | -38.0 | . | 0.00771 | ? | 0.0292 | ? | 0.0181 | 0.0108
CCOC(=O)N1CCN(C(=O)c2ccc3c(=O)n(CCC4=CCCCC4)c(=S)[nH]c3c2)CC1 | 4.0 | -21.4 | 3.0 | 1.1 | . | . | . | . | . | . | .
CCC1(c2ccccc2)NC(=S)N(c2ccc(C)cc2)N1 (stereo not drawn) | 62.0* | . | 0.1 | . | 77.5* | 0.0306* | 0.0999* | 0.0728* | 0.093* | 0.092* | 0.0906*
O=C(NCC(c1cccs1)N1CCOCC1)c1ccccc1NS(=O)(=O)c1ccc(Cl)c([N+](=O)[O-])c1 (stereo not drawn) | 14.0 | 15.1 | 0.9 | -10.6 | -3.6* | 0.00697 | 0.00481 | 0.0265* | 0.00608* | 0.0162* | ?
CC(NC(=O)c1ccnc(C(C)(C)C)c1)c1ccccc1 (stereo not drawn) | 18.6 | 8.3 | 0.9 | -4.4 | 0.552 | 0.0185 | ? | ? | 0.00709 | 0.0151 | 0.00941
COc1cc(-c2nc(-c3ccc4c(c3)-c3ccccc3S4(=O)=O)c(-c3ccccc3)[nH]2)cc(OC)c1OC | 10.1 | -4.1 | 6.3 | -53.5 | -0.104 | . | . | . | . | . | .
Cc1ccc(N2C(=O)c3ccc(C(=O)N4CCN(c5ccccc5F)CC4)cc3C2=O)cc1 | 10.5 | -8.1 | 2.2 | 1.2 | -1.82 | . | . | . | . | . | .
SMILES | WT yeast gro inh | Yeast lifespan up | RAM inhibit | Yeast growth inh | Cl transport mod | KCC2 sec1 | KCC2 bumet counter | KCC2 secondary2 | HEK counter1 | KCC2 ouabain | HEK counter2
CCCCn1nnnc1NCc1ccc(N(CC)CC)cc1 | 6.8 | -16.8 | 2.0 | -30.7 | 0.101 | . | . | . | . | . | .
Nc1cc(S(=O)(=O)Nc2cc(Cl)ccc2Cl)ccc1N1CCCC1 | . | . | . | . | -0.39 | . | . | . | . | . | .
CC1(C)CC(n2c(=S)[nH]c3ccccc3c2=O)CCO1 (stereo not drawn) | 4.7 | -7.2 | 4.6 | -46.9 | 14.2* | 0.0118 | 0.0353* | 0.0316 | 0.0222* | 0.0308* | ?
O=C(CCNS(=O)(=O)c1cccc2nonc12)NCCc1ccc(Cl)cc1 | 3.1 | 2.8 | 6.4 | -31.5 | -3.56* | ? | 0.00586 | 0.0319 | 0.00694 | 0.017* | 0.00951
CCC(Cc1ccccc1)NC(=O)CN(C)S(=O)(=O)c1ccc2c(c1)c(=O)n(C)c(=O)n2C (stereo not drawn) | 2.4 | -3.6 | 2.5 | -25.3 | . | 0.00676 | 0.00504 | 0.0238* | 0.00822 | ? | 0.0117
Cc1cccc(NC(=S)NC(=O)c2ccc(Br)o2)c1C | 21.0 | . | 0.5 | . | 71.4* | 0.05* | 0.1* | 0.0536* | 0.14* | 0.115* | 0.0572*
O=C(CSc1nc2ccccc2c(=O)n1-c1ccc(SC(F)F)cc1)Nc1ccc(N2CCOCC2)cc1 | -15.7 | . | 2.8 | . | 4.48* | 0.00958 | 0.0145* | 0.0304 | 0.00999* | 0.0237 | 0.0111*
CCOC(=O)C(CC)(CCC(=O)O)c1csc(Nc2ccc(C)cc2)n1 (stereo not drawn) | -16.3 | . | -0.8 | . | -2.89* | 0.0175 | 0.00447 | 0.0291 | 0.006* | 0.0145 | 0.00965
Cc1ccc2cc(C)c3nnc(SCc4ccc(C(=O)O)cc4)n3c2c1C | . | . | . | . | 3.14* | 0.00681 | 0.00866* | 0.0356 | 0.0108* | 0.0232 | 0.0127*
O=C(Nc1ccc(Nc2ccccc2)cc1)C(Cl)(Cl)Cl | 27.4 | -3.4 | 3.9 | -23.8 | -2.9 | . | . | . | . | . | .
